ChEMBL document CHEMBL4346663, “N-Cinnamoylanthranilates as human TRPA1 modulators: Structure-activity relationships and channel binding sites” (Eur J Med Chem, 2019)
Each block holds one molecule with its values, some of them ahead of it. Active and inactive are the calls of the source. The calls are words filed in the database; no cut-off is given here.

Columns and labels:
[1] = target: T1, Transient receptor potential cation channel subfamily A member 1 (Homo sapiens, UniProt O75762); test: Antagonist activity at human TRPA1 expressed in HEK293 cells assessed as increase in calcium influx at 3 uM incubated for 10 mins prior to CA challenge by Fluo-4-AM dye based fluorescence assay […]; format: cell-based
[2] = target: T1, Transient receptor potential cation channel subfamily A member 1; test: Agonist activity at human TRPA1 expressed in HEK293 cells assessed as increase in calcium influx at 30 uM by Fluo-4-AM dye based fluorescence assay relative to calcimycin; format: cell-based
Summary of the method: (§1)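 Stably transfected hTRPA1- or hTRPM8-HEK293 cells on poly-D-lysine plates for 48 h, loaded with Fluo-4AM (2 µM, 45 min, dark, room temperature), in isotonic HEPES buffer pH 7.4. FlexStation 240 s run: 20 s baseline, compound added, calcimycin added at 180 s. ΔRFU expressed as % calcimycin, DMSO-subtracted. Screening N = 3. Dose-response curves fitted for logEC50 (N = 3 in duplicate or triplicate).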

[3] = Dissociation constant, pKa of the compound at pH 7.4; format: physicochemical
[4] = target: T2, Transient receptor potential cation channel subfamily M member 8 (Homo sapiens, UniProt Q7Z2W7); test: Antagonist activity at human TRPM8 expressed in HEK293 cells assessed as increase in calcium influx at 30 uM incubated for 10 mins prior to WS5 challenge by Fluo-4-AM dye based fluorescence assay relative to WS5; format: cell-based; parameters: scale not given: the % may be the effect or the level left
Summary of the method: (§2)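 hTRPM8-HEK293 cells loaded with Fluo-4AM (2 µM, 45 min). Test compound pre-incubated 10 min before WS5 standard agonist. FlexStation fluorescence at 485/538 nm. ΔRFU given as % of WS5 response after DMSO vehicle subtraction. N = 3. IC50 from dose-response curves.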
Target sequence in this assay (Q7Z2W7 whole entry, looked up): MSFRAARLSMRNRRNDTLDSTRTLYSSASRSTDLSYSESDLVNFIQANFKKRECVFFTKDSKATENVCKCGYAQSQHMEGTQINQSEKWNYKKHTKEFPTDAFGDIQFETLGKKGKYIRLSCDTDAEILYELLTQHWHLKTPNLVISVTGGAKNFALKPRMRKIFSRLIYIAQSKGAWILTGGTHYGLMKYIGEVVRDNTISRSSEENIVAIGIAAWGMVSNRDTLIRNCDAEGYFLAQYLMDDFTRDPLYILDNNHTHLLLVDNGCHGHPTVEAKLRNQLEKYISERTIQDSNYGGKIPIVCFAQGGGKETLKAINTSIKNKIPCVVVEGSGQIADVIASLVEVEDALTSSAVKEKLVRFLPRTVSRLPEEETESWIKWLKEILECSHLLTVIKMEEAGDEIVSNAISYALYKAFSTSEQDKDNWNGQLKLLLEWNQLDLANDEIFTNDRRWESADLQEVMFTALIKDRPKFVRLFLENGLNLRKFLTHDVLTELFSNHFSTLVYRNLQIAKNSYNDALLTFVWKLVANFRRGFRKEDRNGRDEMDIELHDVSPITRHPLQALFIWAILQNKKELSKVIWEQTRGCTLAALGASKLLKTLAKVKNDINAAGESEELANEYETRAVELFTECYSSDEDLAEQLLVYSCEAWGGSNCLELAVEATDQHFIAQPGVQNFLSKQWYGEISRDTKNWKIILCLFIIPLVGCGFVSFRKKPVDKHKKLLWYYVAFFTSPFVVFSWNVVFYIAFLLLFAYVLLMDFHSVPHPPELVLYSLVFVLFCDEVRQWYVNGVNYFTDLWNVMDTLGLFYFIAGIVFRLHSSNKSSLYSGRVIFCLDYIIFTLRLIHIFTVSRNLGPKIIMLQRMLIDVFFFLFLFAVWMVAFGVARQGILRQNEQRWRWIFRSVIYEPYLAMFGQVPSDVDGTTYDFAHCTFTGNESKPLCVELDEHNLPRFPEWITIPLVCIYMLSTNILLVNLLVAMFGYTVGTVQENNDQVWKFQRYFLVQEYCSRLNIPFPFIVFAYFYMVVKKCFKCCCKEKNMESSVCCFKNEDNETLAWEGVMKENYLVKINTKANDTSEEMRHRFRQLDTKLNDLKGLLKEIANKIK

[5] = target: T2, Transient receptor potential cation channel subfamily M member 8; test: Agonist activity at human TRPM8 expressed in HEK293 cells assessed as increase in calcium influx at 3 uM by Fluo-4-AM dye based fluorescence assay relative to calcimycin; format: cell-based; summary of the method: as §1
Target sequence in this assay (Q7Z2W7 whole entry, looked up): as above

[6] = tested on: Transient receptor potential cation channel subfamily A member 1 (Homo sapiens), O75762 [F909A]; test: Agonist activity at human TRPA1 Phe909Ala mutant expressed in HEK293 cells assessed as Ca2+ influx at 30 uM by fluorescence assay; format: cell-based
Summary of the method: (§3)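 HEK293 cells stably expressing hTRPA1 point mutants (C621A, F909A or F944A), single-cell cloned under G418 selection. Cells plated on poly-D-lysine for 48 h, loaded with Fluo-4AM 2 µM for 45 min at room temperature. FlexStation read (ex 485/em 538 nm): 20 s baseline, compound added, calcimycin added at 180 s. Response expressed as % calcimycin from ΔRFU, vehicle-subtracted, and compared with wild-type hTRPA1 cells.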

[7] = tested on: Transient receptor potential cation channel subfamily A member 1 (Homo sapiens), O75762 [F944A]; test: Agonist activity at human TRPA1 Phe944Ala mutant expressed in HEK293 cells assessed as Ca2+ influx at 30 uM by fluorescence assay; format: cell-based; summary of the method: as §3
[8] = target: T1, Transient receptor potential cation channel subfamily A member 1; test: Agonist activity at human TRPA1 expressed in HEK293 cells assessed as increase in calcium influx by Fluo-4-AM dye based fluorescence assay; format: cell-based; summary of the method: as §1
[9] = target: T1, Transient receptor potential cation channel subfamily A member 1; test: Agonist activity at human TRPA1 in WI38 cells assessed as increase in calcium influx by Fluo-4-AM dye based fluorescence assay; format: cell-based
[10] = tested on: Transient receptor potential cation channel subfamily A member 1 (Homo sapiens), O75762 [F909A]; test: Antagonist activity at human TRPA1 Phe909Ala mutant expressed in HEK293 cells assessed as Ca2+ influx at 100 uM by fluorescence assay; format: cell-based
Summary of the method: (§4)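 hTRPA1 F909A or F944A mutant HEK293 stable clones, loaded with Fluo-4AM (2 µM, 45 min, room temperature). Compound pre-incubated 10 min before the standard agonist was added. FlexStation fluorescence (485/538 nm). ΔRFU normalized to the standard agonist response set at 100 %, after DMSO vehicle subtraction.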

[11] = target: T1, Transient receptor potential cation channel subfamily A member 1; test: Antagonist activity at human TRPA1 expressed in HEK293 cells assessed as inhibition of CA-induced increase in calcium influx incubated for 10 mins prior to CA addition by Fluo-4-AM dye based fluorescence assayy; format: cell-based
[12] = tested on: Transient receptor potential cation channel subfamily A member 1 (Homo sapiens), O75762 [F944A]; test: Antagonist activity at human TRPA1 Phe944Ala mutant expressed in HEK293 cells assessed as Ca2+ influx at 100 uM by fluorescence assay; format: cell-based; summary of the method: as §4
[13] = tested on: Transient receptor potential cation channel subfamily A member 1 (Homo sapiens), O75762 [F909A]; test: Agonist activity at human TRPA1 Phe909Ala mutant expressed in HEK293 cells assessed as Ca2+ influx at 100 uM by fluorescence assay; format: cell-based
Summary of the method: (§5)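 HEK293 cells stably expressing hTRPA1 point mutants, made by FuGENE 6 transfection, G418 (0.5 mg ml-1) selection and single-cell cloning, grown in DMEM with 25 mM HEPES, 10% FBS and geneticin. Ca2+ influx was read by Fluo dye fluorescence at room temperature, with calcimycin added at the end. Response was ΔRFU as % of calcimycin, with the DMSO vehicle subtracted.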

[14] = target: Transient receptor potential cation channel subfamily A member 1 (Mus musculus, UniProt Q8BLA8); test: Agonist activity at mouse TRPA1 expressed in CHO cells assessed as increase in calcium influx by patch clamp electrophysiology method; format: cell-based
[15] = tested on: Transient receptor potential cation channel subfamily A member 1 (Homo sapiens), O75762 [C621A]; test: Agonist activity at human TRPA1 […] mutant expressed in HEK293 cells assessed as Ca2+ influx at 100 uM by fluorescence assay; format: cell-based
[16] = tested on: Transient receptor potential cation channel subfamily A member 1 (Homo sapiens), O75762 [F944A]; test: Agonist activity at human TRPA1 Phe944Ala mutant expressed in HEK293 cells assessed as Ca2+ influx at 100 uM by fluorescence assay; format: cell-based; summary of the method: as §5
[17] = target: T1, Transient receptor potential cation channel subfamily A member 1; test: Reversible desensitizing activity at human TRPA1 expressed in HEK293 cells assessed as CA-induced increase in Ca2+ influx up to 30 uM pretreated with compound followed by drug wash-out and CA challenge by Fluo-4-AM dye based fluorescence assay; format: cell-based
Summary of the method: (§6)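 hTRPA1-HEK293 cells loaded with Fluo-4AM were pre-incubated with compound, then washed and resuspended in fresh assay buffer. The response to cinnamaldehyde (30 µM) was then measured by FlexStation calcium fluorescence.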

[18] = target: T2, Transient receptor potential cation channel subfamily M member 8; test: Antagonist activity at human TRPM8 expressed in HEK293 cells assessed as increase in calcium influx at 100 uM incubated for 10 mins prior to WS5 challenge by Fluo-4-AM dye based fluorescence assay relative to WS5; format: cell-based; parameters: scale not given: the % may be the effect or the level left; summary of the method: as §2
Target sequence in this assay (Q7Z2W7 whole entry, looked up): as above

[19] = target: T2, Transient receptor potential cation channel subfamily M member 8; test: Antagonist activity at human TRPM8 expressed in HEK293 cells assessed as inhibition in WS5-induced increase in calcium influx incubated for 10 mins prior to WS5 challenge by Fluo-4-AM dye based fluorescence assay; format: cell-based; summary of the method: as §2
Target sequence in this assay (Q7Z2W7 whole entry): as the sequence (Q7Z2W7 whole entry, looked up) above

[20] = target: T1, Transient receptor potential cation channel subfamily A member 1; test: Antagonist activity at human TRPA1 expressed in HEK293 cells assessed as increase in calcium influx at 100 uM incubated for 10 mins prior to CA addition by Fluo-4-AM dye based fluorescence assay relative to CA; format: cell-based; parameters: scale not given: the % may be the effect or the level left
Summary of the method: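 hTRPA1-HEK293 cells loaded with Fluo-4AM (2 µM). Compound pre-incubated 10 min, then cinnamaldehyde standard agonist added. FlexStation read, ex 485/em 538 nm. ΔRFU normalized to the CA response set at 100 % after DMSO vehicle subtraction. N = 3. logIC50 taken from dose-response fits.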

[21] = target: T2, Transient receptor potential cation channel subfamily M member 8; test: Agonist activity at human TRPM8 expressed in HEK293 cells assessed as increase in calcium influx at 100 uM by Fluo-4-AM dye based fluorescence assay relative to calcimycin; format: cell-based; summary of the method: as §1
Target sequence in this assay (Q7Z2W7 whole entry, looked up): as above

[22] = target: T2, Transient receptor potential cation channel subfamily M member 8; test: Agonist activity at human TRPM8 expressed in HEK293 cells assessed as increase in calcium influx at 30 uM by Fluo-4-AM dye based fluorescence assay relative to calcimycin; format: cell-based; summary of the method: as §1
Target sequence in this assay (Q7Z2W7 whole entry, looked up): as above

[23] = target: T1, Transient receptor potential cation channel subfamily A member 1; test: Modulating activity at human TRPA1 expressed in HEK293 cells assessed as desensitization of CA-induced increase in Ca2+ influx at 10 uM measured within 10 mins by Fluo-4-AM dye based fluorescence assay; format: cell-based
Summary of the method: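 hTRPA1-HEK293 cells with Fluo-4AM. Real-time fluorescence recorded for 10 min after compound addition (10 µM), followed by challenge with cinnamaldehyde (30 µM) to assess desensitization of the agonist response.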

[24] = target: T1, Transient receptor potential cation channel subfamily A member 1; test: Irreversible desensitizing activity at human TRPA1 expressed in HEK293 cells assessed as CA-induced increase in Ca2+ influx at >30 uM pretreated with compound followed by drug wash-out and CA challenge by Fluo-4-AM dye based fluorescence assay; format: cell-based; summary of the method: as §6
Cavia porcellus [25] = species: Cavia porcellus; test: Agonist activity at TRPA1 in Dunkin-Hartley guinea pig vagus nerve assessed as activation of vagus nerve by measuring depolarization at 300 uM […]
Summary of the method: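 Isolated vagus nerves from male Dunkin-Hartley guinea pigs (300-400 g, eight animals). Compound DMSO stocks diluted 1000× in Krebs-Henseleit buffer. Viability checked with capsaicin (1 µM) at the start and acrolein (300 µM) at the end. Single non-cumulative concentrations applied for 2 min each, with KH wash to baseline between them. DMSO vehicle run alike. Depolarization recorded in mV.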

Cavia porcellus [26] = species: Cavia porcellus; test: Antagonist activity at TRPA1 in Dunkin-Hartley guinea pig vagus nerve assessed as inhibition of ACR-stimulated vagus nerve by measuring depolarization at 300 uM incubated for 10 mins followed by ACR stimulation for 140 secs […]
Summary of the method: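 Guinea pig vagus nerve (male Dunkin-Hartley) in Krebs-Henseleit buffer; compound from DMSO stock diluted 1000×. Two control acrolein (300 µM, 2 min) responses, each washed to baseline. Then 10 min compound pretreatment and re-stimulation with acrolein 300 µM for 2 min 20 s. After washout, a recovery acrolein response was taken. Depolarization recorded in mV.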

Sequence of Transient receptor potential cation channel subfamily A member 1 (Homo sapiens), O75762 [F909A] (O75762 whole entry F909A): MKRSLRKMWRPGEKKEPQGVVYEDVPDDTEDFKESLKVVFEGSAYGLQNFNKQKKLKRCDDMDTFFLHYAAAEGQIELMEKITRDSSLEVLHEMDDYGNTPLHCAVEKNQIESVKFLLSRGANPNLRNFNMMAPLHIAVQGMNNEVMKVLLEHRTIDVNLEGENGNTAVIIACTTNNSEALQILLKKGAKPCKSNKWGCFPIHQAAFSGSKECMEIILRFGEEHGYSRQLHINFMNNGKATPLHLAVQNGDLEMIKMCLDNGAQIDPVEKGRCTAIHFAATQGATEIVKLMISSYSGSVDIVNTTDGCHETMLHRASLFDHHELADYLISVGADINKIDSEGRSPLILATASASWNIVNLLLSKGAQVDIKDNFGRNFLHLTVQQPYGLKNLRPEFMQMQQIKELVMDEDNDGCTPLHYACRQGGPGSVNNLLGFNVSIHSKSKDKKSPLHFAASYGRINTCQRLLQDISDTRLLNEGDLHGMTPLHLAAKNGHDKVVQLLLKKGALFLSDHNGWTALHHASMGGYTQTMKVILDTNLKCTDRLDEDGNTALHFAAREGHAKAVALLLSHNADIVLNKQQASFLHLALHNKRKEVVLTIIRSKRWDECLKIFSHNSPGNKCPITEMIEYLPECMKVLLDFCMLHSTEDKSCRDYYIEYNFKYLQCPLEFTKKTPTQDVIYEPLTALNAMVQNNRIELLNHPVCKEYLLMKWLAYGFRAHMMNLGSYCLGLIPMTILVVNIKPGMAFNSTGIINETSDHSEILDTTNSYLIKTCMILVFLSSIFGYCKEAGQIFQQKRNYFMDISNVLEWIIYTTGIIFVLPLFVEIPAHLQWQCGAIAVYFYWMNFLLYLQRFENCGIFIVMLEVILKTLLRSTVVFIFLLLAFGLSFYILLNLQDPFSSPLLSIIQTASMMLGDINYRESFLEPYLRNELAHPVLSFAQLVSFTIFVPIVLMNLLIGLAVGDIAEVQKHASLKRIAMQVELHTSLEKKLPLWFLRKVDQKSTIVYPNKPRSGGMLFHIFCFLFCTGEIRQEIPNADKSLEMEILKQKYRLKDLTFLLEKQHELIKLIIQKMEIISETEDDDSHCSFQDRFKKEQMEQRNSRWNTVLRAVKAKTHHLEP
Sequence of Transient receptor potential cation channel subfamily A member 1 (Homo sapiens), O75762 [F944A] (O75762 whole entry F944A): as the sequence (O75762 whole entry F909A) above, with A909F, F944A counted along it
T1 sequence (O75762 whole entry): as the sequence (O75762 whole entry F909A) above, with A909F counted along it
Sequence of Transient receptor potential cation channel subfamily A member 1 (Homo sapiens), O75762 [C621A] (O75762 whole entry C621A): as the sequence (O75762 whole entry F909A) above, with C621A, A909F counted along it
Sequence of Transient receptor potential cation channel subfamily A member 1 (Mus musculus, UniProt Q8BLA8) (Q8BLA8 whole entry): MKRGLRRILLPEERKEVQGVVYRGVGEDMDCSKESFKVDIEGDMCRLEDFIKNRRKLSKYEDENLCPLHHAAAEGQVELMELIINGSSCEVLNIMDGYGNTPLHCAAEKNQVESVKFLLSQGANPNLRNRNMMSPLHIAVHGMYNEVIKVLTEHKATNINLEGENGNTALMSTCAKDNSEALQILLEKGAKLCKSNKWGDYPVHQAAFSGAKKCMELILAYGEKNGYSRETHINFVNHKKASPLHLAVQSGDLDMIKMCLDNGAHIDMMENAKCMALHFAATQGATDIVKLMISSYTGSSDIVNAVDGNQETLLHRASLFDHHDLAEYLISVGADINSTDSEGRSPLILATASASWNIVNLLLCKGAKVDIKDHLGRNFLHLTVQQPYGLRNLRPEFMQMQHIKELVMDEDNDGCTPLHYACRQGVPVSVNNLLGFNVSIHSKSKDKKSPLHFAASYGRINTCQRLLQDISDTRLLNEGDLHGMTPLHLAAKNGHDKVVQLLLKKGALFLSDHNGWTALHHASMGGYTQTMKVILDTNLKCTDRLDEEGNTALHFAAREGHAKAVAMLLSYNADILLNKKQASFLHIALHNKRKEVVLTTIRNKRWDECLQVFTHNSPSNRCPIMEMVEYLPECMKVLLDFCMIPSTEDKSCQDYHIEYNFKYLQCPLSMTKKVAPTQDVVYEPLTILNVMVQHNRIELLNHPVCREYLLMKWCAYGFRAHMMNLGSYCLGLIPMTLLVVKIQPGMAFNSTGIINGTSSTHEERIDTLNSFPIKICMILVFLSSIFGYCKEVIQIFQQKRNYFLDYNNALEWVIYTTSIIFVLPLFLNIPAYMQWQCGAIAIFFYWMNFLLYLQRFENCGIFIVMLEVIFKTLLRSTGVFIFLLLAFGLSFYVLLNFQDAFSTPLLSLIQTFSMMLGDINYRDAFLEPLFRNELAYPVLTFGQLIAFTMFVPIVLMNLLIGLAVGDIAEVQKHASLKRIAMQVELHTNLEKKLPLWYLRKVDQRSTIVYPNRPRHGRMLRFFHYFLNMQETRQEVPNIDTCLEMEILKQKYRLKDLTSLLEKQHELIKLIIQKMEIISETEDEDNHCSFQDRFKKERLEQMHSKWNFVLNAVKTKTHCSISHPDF

SMILES: COC(=O)c1ccccc1NC(=O)CCOc1ccccc1
- Activity [1]: inactive
- Activity [2]: 45%
- pKa [3]: 11.9
- Activity [4]: 12%
- Activity [5]: inactive
- Activity [6]: Active
- Activity [7]: inactive

SMILES: O=C(NCc1ccc(Cl)cc1)[C@@H]1CCCN1S(=O)(=O)c1ccc(F)cc1
- Activity [10]: inactive
- IC50 [11]: 10 µM
- Activity [12]: inactive

SMILES: CC1CCC(C(C)C)C(O)C1 (centres undefined) [MENTHOL]
- Activity [13]: inactive
- EC50 ([8]; read-out: EC50): 30 µM
- EC50 [14]: 95 µM
- Activity [15]: inactive
- Activity [16]: inactive

SMILES: O=C(O)Cc1ccccc1Nc1c(Cl)cccc1Cl [DICLOFENAC]
- EC50 ([8]; read-out: EC50): 56 µM
- EC50 ([8]; read-out: pEC50 (converted)): 63.1 µM
- Activity [6]: Active
- EC50 [9]: 210 µM

Second part, led by results:

- EC50 ([8]; read-out: EC50): 16 µM
- Activity [6]: Active
- EC50 [9]: 61 µM
SMILES: Cc1cccc(Nc2ccccc2C(=O)O)c1C [MEFENAMIC ACID]

- Activity [2]: 44%
- EC50 ([8]; read-out: EC50): 42 µM
- Activity [18]: 25%
- pKa [3]: 3.4
- IC50 [19]: 21 µM
- IC50 [11]: 11 µM
- Activity [20]: 5%
- Activity [21]: inactive
- Activity [22]: inactive
SMILES: O=C(/C=C/c1ccccc1Cl)Nc1ccccc1C(=O)O
- Activity [17]: Active
- Activity [23]: Active
- Activity [24]: Active

- Activity [2]: 1%
- Activity [10]: inactive
- Activity (Cavia porcellus [25]): Active
- Activity [18]: 70%
- pKa [3]: 3.5
- IC50 [11]: 43 µM
- Activity [20]: 35%
- Activity [21]: inactive
- Activity [22]: inactive
- inhibition (Cavia porcellus [26]): inactive
SMILES: O=C(/C=C/c1ccc(O)cc1)Nc1ccccc1C(=O)O
